Data: ChEMBL document CHEMBL1156818, “Rational design of indoleamine 2,3-dioxygenase inhibitors” (J Med Chem, 2010)
Blank lines part the entries; values can stand above or below the compound they belong to.

Legend:
[1] = target: T1, Indoleamine 2,3-dioxygenase 1 (Homo sapiens, UniProt P14902)
[2] = target: Indoleamine 2,3-dioxygenase 1 (Mus musculus, UniProt P28776); assay: Inhibition of mouse recombinant IDO expressed in mouse P815B cells assessed as blockade of tryptophan degradation by HPLC; format: cell-based
[3] = target: Tryptophan 2,3-dioxygenase (Mus musculus, UniProt P48776); assay: Inhibition of mouse recombinant TDO expressed in mouse P815B cells assessed as blockade of tryptophan degradation by HPLC; format: cell-based
[4] = Cytotoxicity against mouse P815B cells expressing mouse recombinant IDO by MTT assay; format: cell-based; settings: read-out: LD50 (the source's name)
Method in brief: (§1)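 Cells (2 × 10⁵/well) incubated 8 h at 37 °C in HBSS with 80 μM L-Trp and compound titrated 0.312–80 μM or 1.56–400 μM. Supernatant was removed; the remaining cells received culture medium (Iscove, 10% FCS, amino acids) plus MTT for 3-4 h at 37 °C.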

[5] = (§2) Cytotoxicity against HEK293 cells expressing human recombinant IDO by MTT assay; format: cell-based; settings: human, HEK293 cells expressing human recombinant IDO; read-out: LD50 (the source's name)
Method in brief: as §1

[6] = Cytotoxicity against mouse P815B cells expressing mouse recombinant TDO by MTT assay; format: cell-based; settings: for CC50: mouse, P815B cells expressing mouse recombinant TDO, read-out: LD50 (the source's name)
Method in brief: as §1

[7] = target: T1, Indoleamine 2,3-dioxygenase 1; assay: Inhibition of human recombinant IDO expressed in HEK293 cells assessed as blockade of tryptophan degradation by HPLC; format: cell-based
HEK293 = assay: as §2; format: cell-based; settings: Homo sapiens, HEK293
Method in brief: as §1

Indoleamine 2,3-dioxygenase 1 (Mus musculus, UniProt P28776), sequence (P28776 whole entry): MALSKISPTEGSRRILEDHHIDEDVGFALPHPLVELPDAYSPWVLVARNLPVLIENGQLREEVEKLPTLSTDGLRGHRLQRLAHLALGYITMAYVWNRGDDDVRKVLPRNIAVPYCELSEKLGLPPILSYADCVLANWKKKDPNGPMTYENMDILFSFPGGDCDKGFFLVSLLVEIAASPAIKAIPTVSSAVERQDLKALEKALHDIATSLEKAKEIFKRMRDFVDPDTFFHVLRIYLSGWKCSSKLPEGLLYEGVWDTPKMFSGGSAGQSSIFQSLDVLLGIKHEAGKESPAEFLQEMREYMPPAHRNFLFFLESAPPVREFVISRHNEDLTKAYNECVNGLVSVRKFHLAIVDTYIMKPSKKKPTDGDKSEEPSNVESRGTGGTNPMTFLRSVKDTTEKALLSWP
Tryptophan 2,3-dioxygenase, sequence (P48776 whole entry): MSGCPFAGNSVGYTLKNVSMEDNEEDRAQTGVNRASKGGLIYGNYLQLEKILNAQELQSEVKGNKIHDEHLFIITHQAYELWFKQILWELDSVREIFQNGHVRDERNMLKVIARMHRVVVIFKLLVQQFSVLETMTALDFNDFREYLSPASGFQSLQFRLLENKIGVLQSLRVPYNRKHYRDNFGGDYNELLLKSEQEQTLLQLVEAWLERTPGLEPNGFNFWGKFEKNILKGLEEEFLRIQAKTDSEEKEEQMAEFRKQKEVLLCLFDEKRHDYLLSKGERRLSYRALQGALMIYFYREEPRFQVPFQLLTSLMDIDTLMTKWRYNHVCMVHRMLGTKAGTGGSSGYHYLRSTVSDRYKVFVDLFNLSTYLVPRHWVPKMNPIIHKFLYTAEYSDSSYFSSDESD
T1 sequence (P14902 whole entry): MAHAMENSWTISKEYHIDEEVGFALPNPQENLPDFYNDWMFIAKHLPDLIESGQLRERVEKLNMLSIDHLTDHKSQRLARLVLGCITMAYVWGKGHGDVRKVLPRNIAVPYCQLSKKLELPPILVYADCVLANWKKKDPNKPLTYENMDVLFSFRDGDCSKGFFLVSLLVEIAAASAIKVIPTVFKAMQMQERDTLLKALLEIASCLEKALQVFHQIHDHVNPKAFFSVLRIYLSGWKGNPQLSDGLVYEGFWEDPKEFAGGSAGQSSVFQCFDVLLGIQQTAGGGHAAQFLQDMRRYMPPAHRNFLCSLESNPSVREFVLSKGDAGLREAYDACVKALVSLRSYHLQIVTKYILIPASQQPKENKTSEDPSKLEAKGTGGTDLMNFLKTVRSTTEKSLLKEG

IC50 ([1]; read-out: IC50): 500 µM
Structure (SMILES): O=C(c1ccccc1)c1cccc(O)c1

IC50 ([1]; read-out: IC50): 1000 µM
Structure (SMILES): Nc1nc(-c2ccccc2)cs1

Structure (SMILES): c1ccc(-c2cnn[nH]2)cc1
IC50 ([2]; read-out: IC50): 5 µM | IC50 [3]: > 400 µM | CC50 [4]: > 80 µM | CC50 [5]: > 400 µM | CC50 [6]: > 400 µM

Structure (SMILES): Oc1ccc(O)c2ccccc12
IC50 [3]: > 10 µM | CC50 [4]: 40 µM | CC50 [5]: 40 µM | CC50 [6]: 10 µM

Structure (SMILES): c1cc(-c2cnn[nH]2)ccn1
IC50 ([1]; read-out: IC50): 5 µM | IC50 ([2]; p815b): Not Active | CC50 [4]: 200 µM

Structure (SMILES): CC(C)/N=C1/C=C(C2=C/C(=N\C(C)C)c3ccccc3C2=O)C(=O)c2ccccc21
IC50 ([1]; read-out: IC50): 0.45 µM | IC50 ([2]; read-out: IC50): > 50 µM | IC50 [7]: 25 µM | IC50 [3]: > 50 µM | CC50 [4]: 50 µM | CC50 [5]: 50 µM | CC50 [6]: 100 µM

Structure (SMILES): CCC(CC)/N=C1/C=C(C2=C/C(=N\C(CC)CC)c3ccccc3C2=O)C(=O)c2ccccc21
IC50 ([1]; read-out: IC50): 0.52 µM | IC50 ([2]; read-out: IC50): > 200 µM | IC50 [7]: 50 µM | IC50 [3]: > 50 µM | CC50 [4]: 200 µM | CC50 [5]: > 400 µM | CC50 [6]: 100 µM

IC50 ([1]; read-out: IC50): 680 µM
Structure (SMILES): c1cncc(-c2c[nH]nn2)c1

Structure (SMILES): Nc1ccc(O)c2ncccc12
IC50 ([1]; read-out: IC50): 3 µM | IC50 ([2]; read-out: IC50): 1 µM | IC50 [3]: 5 µM | CC50 [4]: 2.5 µM | CC50 [6]: 5 µM

IC50 ([1]; read-out: IC50): 400 µM
Structure (SMILES): Oc1cccc2[nH]c3ccccc3c12

IC50 [1]: Not Active
Structure (SMILES): CN1c2ccccc2SC1S (centres undefined)

IC50 [1]: Not Active
Structure (SMILES): NC1Nc2ccccc2S1 (centres undefined)

IC50 [1]: Not Active
Structure (SMILES): OC1Cc2ccccc2N1 (centres undefined)

Structure (SMILES): CC(C)(C)Nc1ccc(O)c2ccccc12
IC50 ([1]; read-out: IC50): 4 µM | IC50 ([2]; p815b): Not Active | CC50 [4]: 20 µM

Structure (SMILES): Nc1ccccc1Oc1ccccc1
IC50 ([1]; read-out: IC50): > 1000 µM

IC50 ([1]; read-out: IC50): 2.5 µM
Structure (SMILES): Oc1ccc(NCc2ccccc2)c2ccccc12

IC50 ([1]; read-out: IC50): 44 µM
Structure (SMILES): NCCNc1ccc(O)c2ccccc12

IC50 [1]: Not Active
Structure (SMILES): SC1Nc2ccccc2N1

IC50 [1]: Not Active
Structure (SMILES): OC1Nc2ccccc2S1 (centres undefined)

IC50 ([1]; read-out: IC50): 400 µM
Structure (SMILES): N[C@@H](CO)C(=O)Nc1ccc(O)c2ccccc12

IC50 ([1]; read-out: IC50): 12.5 µM
Structure (SMILES): OCCOc1ccc(O)c2ccccc12

IC50 ([1]; read-out: IC50): 50 µM
Structure (SMILES): SC1Nc2cc(Cl)ccc2S1 (centres undefined)

Structure (SMILES): SC1Nc2ccccc2S1 (centres undefined)
IC50 ([1]; read-out: IC50): 50 µM | IC50 ([2]; read-out: IC50): 20 µM | IC50 [7]: 7 µM | IC50 [3]: > 80 µM | CC50 [4]: > 80 µM | LD50 (HEK293): > 80 µM | LD50 ([6]; Mus musculus, P815B): > 80 µM

IC50 ([1]; read-out: IC50): 12.5 µM
Structure (SMILES): CNc1ccc(O)c2ccccc12

Structure (SMILES): CN(C)c1ccc(O)c2ccccc12
IC50 ([1]; read-out: IC50): 1000 µM

IC50 ([1]; read-out: IC50): 105 µM
Structure (SMILES): NCC(=O)Nc1ccc(O)c2ccccc12

Structure (SMILES): Sc1nc(-c2ccccc2)cs1
IC50 ([2]; read-out: IC50): 20 µM | IC50 [3]: > 80 µM | CC50 [4]: > 80 µM | CC50 [5]: > 80 µM | CC50 [6]: > 80 µM

IC50 ([1]; read-out: IC50): 15 µM
Structure (SMILES): Oc1ccc(NC2CCCCC2)c2ccccc12

IC50 ([1]; read-out: IC50): > 1000 µM
Structure (SMILES): OC1c2ccccc2-c2ccccc21

IC50 ([1]; read-out: IC50): > 200 µM
Structure (SMILES): O=C1c2ccccc2-c2ccccc21

Structure (SMILES): CCNc1ccc(O)c2ncccc12
IC50 ([1]; read-out: IC50): 40 µM | IC50 ([2]; p815b): Not Active | CC50 [4]: 20 µM

Structure (SMILES): CC(C)Nc1ccc(O)c2ncccc12
IC50 ([1]; read-out: IC50): 15 µM | IC50 ([2]; p815b): Not Active | CC50 [4]: > 200 µM

IC50 ([1]; read-out: IC50): 25 µM
Structure (SMILES): CC(C)CNc1ccc(O)c2ccccc12

IC50 ([1]; read-out: IC50): 90 µM
Structure (SMILES): C[C@@H](N)C(=O)Nc1ccc(O)c2ccccc12

IC50 ([1]; read-out: IC50): 3.5 µM
Structure (SMILES): CCC(CC)Nc1ccc(O)c2ccccc12

IC50 ([1]; read-out: IC50): 50 µM
Structure (SMILES): CN(C)CSC1Nc2ccccc2S1 (centres undefined)

IC50 [1]: Not Active
Structure (SMILES): OC1Nc2ccccc2N1

IC50 ([1]; read-out: IC50): 5.5 µM
Structure (SMILES): COc1ccc(N)c2ccccc12

IC50 [1]: Not Active
Structure (SMILES): CSC1Nc2ccccc2S1 (centres undefined)

Structure (SMILES): CCCNc1ccc(O)c2ccccc12
IC50 ([1]; read-out: IC50): 4.5 µM | IC50 ([2]; p815b): Not Active | CC50 [4]: 20 µM

IC50 ([1]; read-out: IC50): 60 µM
Structure (SMILES): C[C@H](N)C(=O)Nc1ccc(O)c2ccccc12

IC50 ([1]; read-out: IC50): 400 µM
Structure (SMILES): Nc1ccc(Nc2ccccc2)cc1

IC50 [1]: Not Active
Structure (SMILES): Nc1ccc2c(c1)SC(S)N2 (centres undefined)

IC50 ([1]; read-out: IC50): > 1000 µM
Structure (SMILES): CN(C)CSc1nc(-c2ccccc2)cs1

IC50 ([1]; read-out: IC50): 3 µM
Structure (SMILES): CCN(CC)CCNc1ccc(O)c2ccccc12

Structure (SMILES): CC1=C/C(=N\C(C)C)c2ccccc2C1=O
IC50 ([1]; read-out: IC50): 0.2 µM | IC50 ([2]; read-out: IC50): 4 µM | IC50 [7]: > 50 µM | IC50 [3]: 6.3 µM | CC50 [4]: 15 µM | CC50 [5]: 50 µM | CC50 [6]: 10 µM

IC50 ([1]; read-out: IC50): 5 µM
Structure (SMILES): NCCCNc1ccc(O)c2ccccc12

Structure (SMILES): Nc1ccc(O)c2ccccc12
IC50 ([1]; read-out: IC50): 6 µM | IC50 ([2]; p815b): Not Active | CC50 [4]: 2 µM

IC50 ([1]; read-out: IC50): 200 µM
Structure (SMILES): O=C(Nc1ccc(O)c2ccccc12)[C@@H]1CCCN1

Structure (SMILES): CCNc1ccc(O)c2ccccc12
IC50 [3]: > 50 µM | CC50 [4]: 400 µM | CC50 [5]: 200 µM | CC50 [6]: 50 µM

Structure (SMILES): CC(C)Nc1ccc(O)c2ccccc12
IC50 ([1]; read-out: IC50): 2.5 µM | IC50 ([2]; read-out: IC50): 30 µM | IC50 [7]: 12.5 µM | IC50 [3]: > 15 µM | CC50 [4]: > 80 µM | CC50 [5]: 100 µM | CC50 [6]: 15 µM

Structure (SMILES): Cn1cc(C[C@H](N)C(=O)O)c2ccccc21 [(L)-1-METHYLTRYPTOPHAN]
IC50 [3]: > 400 µM | CC50 [4]: > 1000 µM | CC50 [5]: > 400 µM | CC50 [6]: > 400 µM

IC50 ([1]; read-out: IC50): 1000 µM
Structure (SMILES): O=C(c1ccccc1)c1ccccc1 [BENZOPHENONE]

Structure (SMILES): Oc1ccc(Cl)cc1Cc1cc(Cl)ccc1O [DICHLOROPHEN]
IC50 ([2]; p815b): Not Active | CC50 [4]: 0.2 µM

Structure (SMILES): Oc1cccc2cccnc12 [OXYQUINOLINE]
IC50 ([1]; read-out: IC50): 750 µM
